The nature of series [1]: folding enthalpy; higher = less favourable; fluorescence melt of hairpins on a sequencing array, two-state fit. The settings on record: sodium 0.088 M. The method in brief:
(§1)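 Two-state fits, bootstrapped, provided melting temperature and folding enthalpy from Cy3 fluorescence normalised to pre-quench Cy3 and to control constructs. Library hairpins with annealed Cy3 and quencher oligos were imaged on a sequenced MiSeq flow cell in 50 mM Na-HEPES pH 8.0, 25 mM NaCl, at 2.5 °C intervals up to 60 °C. Four replicates were combined with inverse-variance weighting. A 9.35 °C upward shift was applied to fitted temperatures to match UV melts.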

A short description of series [2]: melting temperature; fluorescence melt of hairpins on a sequencing array, two-state fit, raised by 9.35 °C to match UV melts. Conditions: sodium 0.088 M. The method in brief: as §1

GCCAGGCGAAAGCGTCGC ((.(.((....)).).)): the folding enthalpy in series [1] is -8.31 kcal/mol. For the same sequence, the Tm in series [2] turned out to be 40.7 °C.
As for GCCAGGGCGAAAGCCGGC (((..(((....)))))), in series [1], the folding enthalpy was -17.1 kcal/mol. Also, in series [2], the Tm was 63.3 °C.
For GCCAGTGGAAACACTAGC ((.((((....)))).)) the same measures were -21.9 kcal/mol and 39.9 °C.
As to GCCATAGAAATATGGC ((((((....)))))), in series [1], the folding enthalpy is -36.4 kcal/mol. In series [2], the Tm turned out to be 53.5 °C.
For the sequence GCCATCCGAAAGGAGGC (((.(((....)))))), the folding enthalpy in series [1] was -22.8 kcal/mol. Further, the Tm in series [2] was determined as 57.6 °C.
As for GCCATCCGAAAGGAGGGC (((.(((....))).))), the folding enthalpy in series [1] was -44 kcal/mol. In addition, the Tm in series [2] came out at 67.2 °C.
For the sequence GCCATCGAAAGATATGGC ((((((....)))..))), in series [1], the folding enthalpy is -32 kcal/mol. In addition, in series [2], the Tm was 46.6 °C.
For GCCATCGAAAGATGAGGC ((((((....)))..))) the same measures were -18.8 kcal/mol and 46.3 °C.
For the sequence GCCATCGAAAGATTAGGC ((((((....)))..))), the folding enthalpy in series [1] is -30.7 kcal/mol. In series [2], the Tm turned out to be 43.4 °C.
Take GCCATGAAAATGGC (((((....))))): the folding enthalpy in series [1] was -28.1 kcal/mol. Besides, the Tm in series [2] was found to be 60.6 °C.
Regarding GCCATGCGAAAGCAAAGC ((..(((....)))..)), in series [1], the folding enthalpy was -11.5 kcal/mol. Further, the Tm in series [2] came to 32.2 °C.
Turning to GCCATGCGAAAGCAGAGC ((..(((....)))..)), the folding enthalpy in series [1] was -17.9 kcal/mol. Besides, in series [2], the Tm was determined as 44.6 °C.
With GCCATGCGAAAGCATAGC ((.((((....)))).)), the folding enthalpy in series [1] was -17 kcal/mol. Besides, in series [2], the Tm turned out to be 51.6 °C.
The like results for GCCATGCGAAAGCCAGGC (((..((....))..))) were, in that order, -21 kcal/mol and 55.4 °C.
For GCCATGCGAAAGCCTGGC ((((.((....)).)))) the same measures were -31.2 kcal/mol and 62.8 °C.
GCCATGCGAAAGCCTTGC ((.(.((....)).).)): the folding enthalpy in series [1] is -10 kcal/mol. Besides, the Tm in series [2] came to 26.6 °C.
As to GCCATGCGAAAGCGTCGC ((.(.((....)).).)), the folding enthalpy in series [1] was -12.7 kcal/mol. Also, the Tm in series [2] was found to be 48 °C.
GCCATGGCGAAAGCCGGC (((..(((....)))))): in series [1], the folding enthalpy was -16.2 kcal/mol. Further, in series [2], the Tm turned out to be 62 °C.
Take GCCATTCGAAAGAAAGGC (((.(((....))).))): in series [1], the folding enthalpy was -37 kcal/mol. Besides, the Tm in series [2] was 49.3 °C.
For GCCATTGCGAAAGCAGGC (((..(((....)))))), the folding enthalpy in series [1] is -19.1 kcal/mol. The Tm in series [2] is 51.4 °C.
In the case of GCCATTGGAAACAATAGC ((.((((....)))).)), in series [1], the folding enthalpy was -13.7 kcal/mol. Moreover, in series [2], the Tm amounted to 33.1 °C.
On to GCCATTGGAAACGATGGC (((((.(....).))))), for which, in series [1], the folding enthalpy was -45.8 kcal/mol. Also, the Tm in series [2] came out at 54.1 °C.
For GCCCAACCGAAAGGTGGC (((..(((....)))))), in series [1], the folding enthalpy is -18.8 kcal/mol. The Tm in series [2] is 51.6 °C.
As for GCCCAACGAAAGTTGGC (((.(((....)))))), the folding enthalpy in series [1] is -12.8 kcal/mol. Further, the Tm in series [2] stood at 57.1 °C.
With GCCCAAGGAAACCTGGGC (((((.(....).))))), the folding enthalpy in series [1] was -43.8 kcal/mol. For the same sequence, the Tm in series [2] stood at 54.1 °C.
On to GCCCAATCGAAAGATGGC (((..(((....)))))), for which the folding enthalpy in series [1] was -24.9 kcal/mol. Moreover, the Tm in series [2] was found to be 43.3 °C.
For the sequence GCCCACGAAAGTGATGGC ((((((....)))..))), the folding enthalpy in series [1] is -29.4 kcal/mol. For the same sequence, the Tm in series [2] was determined as 50.6 °C.
As for GCCCACGAAAGTGCGGGC ((((((....)))..))), the folding enthalpy in series [1] is -28.4 kcal/mol. In addition, in series [2], the Tm was found to be 55 °C.
Turning to GCCCACGAAAGTGTGGC ((((((....))).))), the folding enthalpy in series [1] is -30.2 kcal/mol. Further, the Tm in series [2] was 62.4 °C.
The like results for GCCCACGAAAGTGTGGGC ((((((....)))..))) were, in that order, -31.5 kcal/mol and 68 °C.
As for GCCCACGAAAGTGTTGGC ((((((....)))..))), the folding enthalpy in series [1] was -20.4 kcal/mol. Moreover, in series [2], the Tm was determined as 49 °C.
The like results for GCCCACGGAAACATGGGC (((((.(....).))))) were, in that order, -30.8 kcal/mol and 50.7 °C.
In the case of GCCCACGGAAACGTGAGC ((.((((....)))).)), the folding enthalpy in series [1] is -27.2 kcal/mol. Besides, the Tm in series [2] was 50.9 °C.
In the case of GCCCAGAAATGGGC (((((....))))), the folding enthalpy in series [1] is -33.9 kcal/mol. Further, the Tm in series [2] came to 63.1 °C.
As to GCCCAGACGAAAGTCGGC (((..(((....)))))), in series [1], the folding enthalpy was -15.7 kcal/mol. For the same sequence, the Tm in series [2] came out at 49.6 °C.
As to GCCCAGCGAAAGCAGCGC ((.(.((....)).).)), the folding enthalpy in series [1] is -13.9 kcal/mol. For the same sequence, the Tm in series [2] amounted to 46.5 °C.

Source of the values: the array DNA melting data of Ke et al. (doi:10.1101/2024.01.08.574731).
